This passage reports inhibition and IC50 results from ChEMBL document CHEMBL3994608, “Design, synthesis and antimicrobial activities of thiouracil derivatives containing triazolo-thiadiazole as SecA inhibitors” (Eur J Med Chem, 2017).

Values after ≈ are worked out from the molar mass of the structure shown.

The test system of assay [1] is Bacillus amyloliquefaciens. The experiment in a line: Antibacterial activity against Bacillus amyloliquefaciens at 25 ug/ml after overnight incubation by plate colony counting method relative to control. Type of assay: functional. An outline of the steps:
(§1)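 Plate colony counting on nutrient agar. Suspensions made from fresh colonies on NA slants grown 24 h, then serially diluted tenfold in sterile water. Duplicate aliquots of the 10^-5 and 10^-6 dilutions spread on NA plates containing test compound at 25 µg/mL; control plates NA only. Incubated overnight at 35 °C, colonies counted, inhibition given as percentage.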

The test system of the next assay is Bacillus subtilis. In words: Antibacterial activity against Bacillus subtilis at 25 ug/ml after overnight incubation by plate colony counting method relative to control. The assay is classed as functional. The method in brief: as §1
In a further assay the test system is Staphylococcus aureus. The experiment in a line: Antibacterial activity against Staphylococcus aureus at 25 ug/ml after overnight incubation by plate colony counting method relative to control. Type of assay: functional. An outline of the steps:
as §1

A short description of assay [2]: Inhibition of Escherichia coli BL21.19 SecA after 30 mins by malachite green dye-based assay. The method in brief:
(§2)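 SecA ATPase from E. coli BL21.19. Reaction contains Tris-HCl buffer (pH 7.6, with KCl, NH4Cl, DTT, Mg(OAc)2), […], […] and sample, diluted with distilled water; water as blank. Incubated 37 °C for 30 min. Malachite green/ammonium molybdate/Triton X-100 colour reagent added, then 34% citrate after 1 min. Absorbance read at 660 nm and inhibition calculated from it.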

Assay [3] concerns Escherichia coli. The experiment in a line: Inhibition of Escherichia coli BL21.19 SecA at 20 ug/ml after 30 mins by malachite green dye-based assay relative to control. An outline of the steps: as §2
For assay [4], the system named is Escherichia coli. In words: Inhibition of Escherichia coli BL21.19 SecA at 10 ug/ml after 30 mins by malachite green dye-based assay relative to control. An outline of the steps: as §2

Consider `CCn1cc(C(=O)O)c(=O)c2cc(F)c(N3CCNCC3)cc21` [NORFLOXACIN], for which the inhibition (usually the share of the control response that was lost under treatment) at 25 µg/mL in assay [1] was determined as 89%; in the assay on Bacillus subtilis it was 85%; in the assay with Staphylococcus aureus, 86%.

As to `N#Cc1c(-c2c(Cl)cccc2Cl)nc(SCc2ccc(-c3nn4c(-c5ccccc5)nnc4s3)cc2)[nH]c1=O`, the inhibition at 25 µg/mL is 60% in assay [1], 49% in the assay with Bacillus subtilis and 56% with Staphylococcus aureus.

For the compound `N#Cc1c(-c2c(Cl)cccc2Cl)nc(SCc2ccc(-c3nn4c(-c5c(Cl)cccc5Cl)nnc4s3)cc2)[nH]c1=O`, the values for the inhibition at 25 µg/mL (in assay [1]; with Bacillus subtilis; in the assay on Staphylococcus aureus) were 86%, 84% and 82%, respectively.

Take `N#Cc1c(-c2ccc(Cl)cc2Cl)nc(SCc2ccc(-c3nn4c(-c5c(Cl)cccc5Cl)nnc4s3)cc2)[nH]c1=O`: the inhibition at 25 µg/mL in assay [1] was determined as 78%; in the assay with Bacillus subtilis it was 86%; in the assay on Staphylococcus aureus, 81%.

As to `N#Cc1c(-c2ccc(-c3ccccc3)cc2)nc(SCc2ccc(-c3nn4c(-c5ccccc5Cl)nnc4s3)cc2)[nH]c1=O`, the inhibition at 25 µg/mL was 81% in assay [1], 88% with Bacillus subtilis and 83% in the assay on Staphylococcus aureus.

For the compound `N#Cc1c(-c2ccc(-c3ccccc3)cc2)nc(SCc2ccc(CSc3nc(-c4ccc(-c5ccccc5)cc4)c(C#N)c(=O)[nH]3)cc2)[nH]c1=O`, the inhibition at 25 µg/mL in assay [1] was determined as 85%; in the assay with Bacillus subtilis it was 62%; in the assay on Staphylococcus aureus, 87%. The half-maximal inhibitory concentration (IC50) (in general, the concentration that inhibits the measured activity by half) in assay [2] was determined as 20.8 µg/mL (≈ 29.2 µM).

In the case of `N#Cc1c(-c2ccc(-c3ccccc3)cc2)nc(SCc2ccc(-c3nn4c(-c5ccccc5)nnc4s3)cc2)[nH]c1=O`, the inhibition at 25 µg/mL stood at 58% in assay [1], 57% in the assay with Bacillus subtilis and 68% with Staphylococcus aureus.

With `N#Cc1c(-c2ccccc2Cl)nc(SCc2ccc(-c3nn4c(-c5ccccc5)nnc4s3)cc2)[nH]c1=O`, the inhibition at 25 µg/mL amounted to 66% in assay [1], 55% with Bacillus subtilis and 46% in the assay with Staphylococcus aureus.

As for `N#Cc1c(-c2ccc(Cl)cc2Cl)nc(SCc2ccc(-c3nn4c(-c5ccccc5)nnc4s3)cc2)[nH]c1=O`, the figures for the inhibition at 25 µg/mL (in assay [1]; with Bacillus subtilis; with Staphylococcus aureus) were 82%, 90% and 88%, respectively. Also, the inhibition is 72% in the assay on Escherichia coli [3] and 51% in the assay on Escherichia coli [4]. This compound also registered an IC50 in assay [2] of 9.7 µg/mL (≈ 16.5 µM).

With `N#Cc1c(-c2c(Cl)cccc2Cl)nc(SCc2ccc(-c3nn4c(-c5ccccc5Cl)nnc4s3)cc2)[nH]c1=O`, the inhibition at 25 µg/mL in assay [1] was determined as 78%; in the assay with Bacillus subtilis it was 63%; in the assay on Staphylococcus aureus it was 56%.

For `N#Cc1c(-c2ccc(-c3ccccc3)cc2)nc(SCc2ccc(-c3nn4c(-c5c(Cl)cccc5Cl)nnc4s3)cc2)[nH]c1=O`, the values for the inhibition at 25 µg/mL (in assay [1]; with Bacillus subtilis; in the assay with Staphylococcus aureus) were 82%, 86% and 84%, respectively.

With `N#Cc1c(-c2ccccc2)nc(SCc2ccc(-c3nn4c(-c5ccccc5)nnc4s3)cc2)[nH]c1=O`, the figures for the inhibition at 25 µg/mL (in assay [1]; with Bacillus subtilis; in the assay on Staphylococcus aureus) were 57%, 48% and 44%, respectively.

As for `N#Cc1c(-c2ccc(Cl)cc2)nc(SCc2ccc(-c3nn4c(-c5ccccc5)nnc4s3)cc2)[nH]c1=O`, the results for the inhibition at 25 µg/mL (in assay [1]; in the assay with Bacillus subtilis; in the assay with Staphylococcus aureus) were 62%, 51% and 49%, respectively.

Turning to `N#Cc1c(-c2ccc(Cl)cc2Cl)nc(SCc2ccc(-c3nn4c(-c5ccccc5Cl)nnc4s3)cc2)[nH]c1=O`, the results for the inhibition at 25 µg/mL (in assay [1]; in the assay on Bacillus subtilis; in the assay with Staphylococcus aureus) were 80%, 92% and 85%, respectively. In assay [2], the IC50 entry is on record as “Nd(Insoluble)”.
